From PMC10127574 (ACS chemical biology, 2015)
Read-outs that look alike come from different tables or passages of the source. One block for each compound: values may come before it.

How the values were obtained:
WT-IDE [1] = target: T1, WT-IDE (Homo sapiens, UniProt P14735); assay: test for irreversible inhibition by 100-fold dilution; format: biochemical; details: 100 nM IDE with high inhibitor concentration 30 min, then 100-fold dilution
T1 sequence (P14735 1-1019): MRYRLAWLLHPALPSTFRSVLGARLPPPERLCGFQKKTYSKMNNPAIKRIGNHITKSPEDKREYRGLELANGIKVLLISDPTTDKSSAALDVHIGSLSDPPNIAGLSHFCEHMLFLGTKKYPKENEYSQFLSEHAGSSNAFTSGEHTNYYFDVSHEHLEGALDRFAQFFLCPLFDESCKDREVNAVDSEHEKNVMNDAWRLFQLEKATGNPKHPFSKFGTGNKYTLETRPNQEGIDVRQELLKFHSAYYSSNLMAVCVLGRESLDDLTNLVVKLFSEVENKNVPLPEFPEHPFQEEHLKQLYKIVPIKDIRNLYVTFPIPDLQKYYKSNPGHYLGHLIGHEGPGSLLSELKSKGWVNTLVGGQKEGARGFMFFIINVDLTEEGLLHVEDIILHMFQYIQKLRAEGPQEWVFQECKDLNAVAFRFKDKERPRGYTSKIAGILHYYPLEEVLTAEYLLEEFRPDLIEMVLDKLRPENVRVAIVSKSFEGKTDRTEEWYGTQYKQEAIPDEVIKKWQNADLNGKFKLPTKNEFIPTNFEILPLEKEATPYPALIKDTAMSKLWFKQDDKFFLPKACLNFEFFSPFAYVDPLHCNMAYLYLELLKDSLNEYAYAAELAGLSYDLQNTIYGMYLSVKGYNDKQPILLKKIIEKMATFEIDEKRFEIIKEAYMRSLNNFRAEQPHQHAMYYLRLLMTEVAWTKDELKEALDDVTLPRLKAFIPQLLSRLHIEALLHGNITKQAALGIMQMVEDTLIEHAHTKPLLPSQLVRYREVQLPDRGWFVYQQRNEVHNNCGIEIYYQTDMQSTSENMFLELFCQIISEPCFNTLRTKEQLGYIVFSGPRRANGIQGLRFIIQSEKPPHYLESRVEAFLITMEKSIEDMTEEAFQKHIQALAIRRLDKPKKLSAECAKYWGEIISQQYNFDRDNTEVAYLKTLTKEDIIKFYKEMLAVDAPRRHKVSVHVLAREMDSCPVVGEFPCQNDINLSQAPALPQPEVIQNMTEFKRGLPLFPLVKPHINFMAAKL
Summary of the method: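 Recombinant WT-IDE activity was measured with FRET1 substrate in DTT-free solutions under three conditions. (1) 1 nM enzyme with "high" inhibitor concentrations. (2) 1 nM enzyme with 100-fold lower concentrations. (3) 100 nM enzyme preincubated 30 min with "high" concentrations, then diluted 100-fold to 1 nM enzyme and "low" inhibitor before assay. Reversible and irreversible reference inhibitors were run alongside.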

IDE mutant sC819 = assay: inhibition of single-cysteine IDE mutant sC819; format: biochemical, human; details: Figure 3B
IDE mutant sC812 = assay: inhibition of single-cysteine IDE mutant sC812; format: biochemical, human; details: Figure 3B
extracellular IDE = target: T2, extracellular IDE (Homo sapiens, UniProt P14735); assay: cell-based IDE activity assay; details: for activity by hit cutoff criteria: Table 1 screening assays
T2 sequence (P14735 1-1019): T1 sequence (P14735 1-1019)
Summary of the method: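 Extracellular IDE secreted by HEK-293 cells, harvested mechanically rather than by trypsin, served as the endogenous enzyme source. Activity was read by fluorescence polarization with fluoresceinated, biotinylated Aß peptide (FAßB) in DTT-free solutions. The primary screen used a nominal compound concentration of 6 μM. Confirmed hits were retested in dose-response format to give apparent IC50.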

[2] = target: T3, recombinant wild-type IDE (WT-IDE) (Homo sapiens, UniProt P14735); assay: cell-free IDE activity assay with fluorogenic peptide substrate FRET1; format: biochemical
T3 sequence (P14735 1-1019): T1 sequence (P14735 1-1019)

[3] = target: T4, cysteine-free form of IDE (CF-IDE) (Homo sapiens, UniProt P14735, C819S, form not given); assay: IDE activity assay with FRET1 using cysteine-free IDE; format: biochemical; details: read-out: ki CF-IDE
T4 sequence (P14735 42-1019 C819S): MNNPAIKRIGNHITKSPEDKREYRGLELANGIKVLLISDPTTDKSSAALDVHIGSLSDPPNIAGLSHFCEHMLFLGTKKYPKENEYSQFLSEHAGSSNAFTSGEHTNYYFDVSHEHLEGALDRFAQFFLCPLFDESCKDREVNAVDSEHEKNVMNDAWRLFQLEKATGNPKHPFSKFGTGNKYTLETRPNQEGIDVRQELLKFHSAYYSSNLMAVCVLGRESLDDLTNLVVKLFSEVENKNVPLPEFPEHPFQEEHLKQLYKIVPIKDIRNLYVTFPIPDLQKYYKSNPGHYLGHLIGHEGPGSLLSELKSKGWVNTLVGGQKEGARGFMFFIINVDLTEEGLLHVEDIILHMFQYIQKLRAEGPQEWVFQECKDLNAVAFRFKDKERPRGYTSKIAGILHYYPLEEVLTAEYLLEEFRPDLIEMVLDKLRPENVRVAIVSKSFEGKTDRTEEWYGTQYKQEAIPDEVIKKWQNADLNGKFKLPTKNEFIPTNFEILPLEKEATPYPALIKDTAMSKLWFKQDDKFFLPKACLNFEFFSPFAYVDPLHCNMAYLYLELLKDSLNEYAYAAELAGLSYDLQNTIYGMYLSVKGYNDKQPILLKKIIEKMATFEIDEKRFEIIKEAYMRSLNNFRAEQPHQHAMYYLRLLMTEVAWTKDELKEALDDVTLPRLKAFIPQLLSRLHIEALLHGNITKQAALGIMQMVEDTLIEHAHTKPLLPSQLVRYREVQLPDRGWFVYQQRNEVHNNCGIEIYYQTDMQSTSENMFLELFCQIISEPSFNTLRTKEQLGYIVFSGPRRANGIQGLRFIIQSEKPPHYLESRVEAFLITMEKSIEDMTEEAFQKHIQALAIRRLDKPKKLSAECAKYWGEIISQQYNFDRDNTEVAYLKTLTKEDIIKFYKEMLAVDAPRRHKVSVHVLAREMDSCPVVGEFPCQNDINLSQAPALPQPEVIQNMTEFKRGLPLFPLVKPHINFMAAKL

WT-IDE [4] = target: T1, WT-IDE; assay: kinetics of irreversible inhibition; format: biochemical; details: WT-IDE 2 nM, FRET1 5 μM; rate constant of irreversible step
Summary of the method: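 Recombinant WT-IDE (2 nM) and FRET1 substrate (5 μM) were monitored continuously at 3-s intervals, starting immediately after adding inhibitor at several concentrations. Curve fits gave observed rate constants, which were plotted against inhibitor concentration. A hyperbolic fit gave kinhib and KM. LE was taken as ΔG/heavy atoms using KM; SEI as pKM/tPSA/100 Å2.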

WT-IDE [5] = target: T1, WT-IDE; assay: IDE activity in the presence of reducing agents / reversal by DTT; format: biochemical
[6] = target: T5, intracellular pools of IDE (Homo sapiens, UniProt P14735); assay: intracellular IDE activity after incubation of intact HEK cells; format: cell-based; details: 10 μM, 36 h
T5 sequence (P14735 1-1019): T1 sequence (P14735 1-1019)
Summary of the method: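 Confluent HEK monolayers were exposed 36 h to 10 μM compound or DMSO vehicle, and conditioned medium was collected. Cells were washed 3× in PBS and held 30 min in hypotonic 50 mM Tris-HCl at 4 °C. They were scraped, extruded 3× through a 30G needle and spun 10,000 × g, 10 min, 4 °C. Supernatant activity was assayed by FAßB degradation without or with 1 mM DTT.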

[7] = read-out: IC50^app cell-based, Table 1, HEK-293 cells, extracellular IDE
[8] = read-out: IC50^app cell-free, Table 1, WT-IDE, FRET1

Structure (SMILES): CCN1C(=O)C=CC1=O [NEM, N-ethylmaleimide, reference compound]
- reversibility of inhibition in dilution experiments (WT-IDE [1]): irreversible
- inhibition of single-cysteine mutant sC819 (IDE mutant sC819): completely inhibited
- inhibition of single-cysteine mutant sC812 (IDE mutant sC812): completely inhibited

- activity by hit cutoff criteria (extracellular IDE): inactive
- IC50 (extracellular IDE; [7]): > 10000 nM
Structure (SMILES): CN(C)S(=O)(=O)c1cccc(-n2sc3ccccc3c2=O)c1 [Compound 5]

- IC50 (extracellular IDE): 120 nM
- IC50 [2]: 71 nM
- Ki [3]: 7.89 µM
- kinhib (WT-IDE [4]): 15.3 min⁻¹
Structure (SMILES): O=c1c2cc(C(F)(F)F)ccc2sn1-c1cc(S(=O)(=O)N2CCOCC2)ccc1N1CCOCC1 [Compound 9, 2-(2-morpholin-4-yl-5-morpholin-4-ylsulfonylphenyl)-5-(trifluoromethyl)-1,2-benzothiazol-3-one]

- IC50 (extracellular IDE; [7]): 1400 nM
- IC50 (extracellular IDE; read-out: IC50^app cell-based, Table 2): 1400 nM
- IC50 ([2]; read-out: IC50^app against WT-IDE, cell-free): 233 nM
- IC50 [2, 8]: 230 nM
- Ki [3]: 8.18 µM
- kinhib (WT-IDE [4]): 2.05 min⁻¹
- reversibility of inhibition in dilution experiments (WT-IDE [1]): irreversible
- reversibility of WT-IDE inhibition by treatment with dithiothreitol (WT-IDE [5]; DTT treatment, Figure 2E): reversible
- activity in the presence of excess DTT, ß-mercaptoethanol or reduced glutathione (WT-IDE [5]; excess reducing agent, Supplementary Figure S1A): no activity was detected
- effect on intracellular pools of IDE after prolonged incubation of intact cells [6]: unaffected
Structure (SMILES): O=c1c2ccccc2sn1-c1cc(S(=O)(=O)N2CCOCC2)ccc1N1CCOCC1 [Compound 1]
- inhibition of single-cysteine mutant sC819 (IDE mutant sC819): strongly inhibited
- inhibition of single-cysteine mutant sC812 (IDE mutant sC812): no significant effect

- IC50 (extracellular IDE; [7]): 4000 nM
- IC50 [2, 8]: 1030 nM
Structure (SMILES): Cc1ccc(-n2sc3ccccc3c2=O)cc1S(=O)(=O)N1CCCCC1 [Compound 3]

- IC50 (extracellular IDE; [7]): 5600 nM
- IC50 [2, 8]: 1120 nM
Structure (SMILES): O=c1c2ccccc2sn1-c1cc(S(=O)(=O)N2CCOCC2)ccc1N1CCCC1 [Compound 4]

- activity by hit cutoff criteria (extracellular IDE): inactive
- IC50 (extracellular IDE; [7]): > 10000 nM
- IC50 [2, 8]: > 10000 nM
Structure (SMILES): O=c1c2ccccc2sn1-c1ccc(S(=O)(=O)N2CCCC2)cc1 [Compound 6]

- activity by hit cutoff criteria (extracellular IDE): active
- IC50 (extracellular IDE; [7]): 3900 nM
- IC50 [2, 8]: 1800 nM
Structure (SMILES): O=c1c2cc(F)ccc2sn1-c1ccccc1 [Compound 7]

- IC50 (extracellular IDE; [7]): 2100 nM
- IC50 [2, 8]: 540 nM
Structure (SMILES): O=C(O)c1ccccc1NS(=O)(=O)c1cccc(-n2sc3ccccc3c2=O)c1 [Compound 2]
